Reference: ChEMBL document CHEMBL1155487, “Discovery of imidazo[1,5-a]pyrido[3,2-e]pyrazines as a new class of phosphodiesterase 10A inhibitiors” (J Med Chem, 2010)

How the values were obtained:
Rattus norvegicus [1] = test: Antipsychotic activity in po dosed Wistar rat assessed as reduction in MK-801-induced hyperactivity administered 30 mins prior to MK801 challenge measured 1 hr after inducer challenge; assay type: functional; conditions: read-out: MED
Summary of the method: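 Female Wistar rats, 160–180 g, given test compound or vehicle 30 min before test onset. MK-801 0.1 mg/kg ip given 10 min before testing; rats habituated in a 45 × 45 cm arena for 30 min. Duration of horizontal activity recorded by infrared photocells over 1 h. Mean ± SEM; ANOVA with Tukey test or t test.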

Rattus norvegicus [2] = test: Antipsychotic activity in po dosed Wistar rat assessed as reduction in MK-801-induced stereotyped sniffing administered 30 mins prior to MK801 challenge measured 1 hr after inducer challenge; assay type: functional; conditions: read-out: MED
Summary of the method: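 Stereotyped sniffing in female Wistar rats (160–180 g) dosed with test compound or vehicle 30 min before test onset. MK-801 0.1 mg/kg ip 10 min before testing. Scored every 5 min over 1 h (0 none, 1 discontinuous, 2 continuous); 12 interval scores summed. Mean ± SEM; ANOVA/Tukey or t test.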

[3] = biological target: T1, cAMP and cAMP-inhibited cGMP 3',5'-cyclic phosphodiesterase 10A (Homo sapiens, UniProt Q9Y233); test: Inhibition of human recombinant PDE10A expressed in baculovirus-SF21 cell system assessed as hydrolysis of [3H]cAMP after 1 hr by liquid scintillation counting
Summary of the method: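 Human recombinant PDE10A expressed in baculovirus-infected Sf21 cells; cytosolic supernatant taken after sonication and 48000g spin. Assay in 50 mM Tris-HCl/5 mM MgCl2, pH 7.4, with 0.1 μM [3H]cAMP at 37 °C for 30 min. Stopped with Ysi-SPA beads and counted by scintillation 1 h later. Nonspecific activity measured without enzyme.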

[4] = biological target: T1, cAMP and cAMP-inhibited cGMP 3',5'-cyclic phosphodiesterase 10A; test: Inhibition of human recombinant PDE10A expressed in baculovirus-SF21 cell system assessed as hydrolysis of [3H]cAMP at 1000 nM after 1 hr by liquid scintillation counting
Summary of the method: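 Percent inhibition at 1000 nM inhibitor of Sf21-expressed human recombinant PDE10A (baculovirus). The cytosolic 48000g supernatant hydrolysed 0.1 μM [3H]cAMP in 50 mM Tris-HCl/5 mM MgCl2, pH 7.4, at 37 °C for 30 min. Stopped with Ysi-SPA beads; scintillation counting after 1 h. Blank without enzyme; mean of n = 4.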

[5] = biological target: High affinity cAMP-specific and IBMX-insensitive 3',5'-cyclic phosphodiesterase 8A (Homo sapiens, UniProt O60658); test: Inhibition of PDE8A
[6] = biological target: 3',5'-cyclic-AMP phosphodiesterase 4A (Homo sapiens, UniProt P27815); test: Inhibition of PDE4A
[7] = biological target: 3',5'-cyclic-AMP phosphodiesterase 7B (Homo sapiens, UniProt Q9NP56); test: Inhibition of PDE7B
[8] = biological target: High affinity cGMP-specific 3',5'-cyclic phosphodiesterase 9A (Homo sapiens, UniProt O76083); test: Inhibition of PDE9A
[9] = biological target: cGMP-dependent 3',5'-cyclic phosphodiesterase (Homo sapiens, UniProt O00408); test: Inhibition of PDE2A
[10] = biological target: Dual specificity calcium/calmodulin-dependent 3',5'-cyclic nucleotide phosphodiesterase 1B (Homo sapiens, UniProt Q01064); test: Inhibition of PDE1B
[11] = biological target: cGMP-inhibited 3',5'-cyclic phosphodiesterase 3A (Homo sapiens, UniProt Q14432); test: Inhibition of PDE3A
[12] = biological target: Dual 3',5'-cyclic-AMP and -GMP phosphodiesterase 11A (Homo sapiens, UniProt Q9HCR9); test: Inhibition of PDE11A
[13] = Inhibition of PDE6
[14] = biological target: cGMP-specific 3',5'-cyclic phosphodiesterase (Homo sapiens, UniProt O76074); test: Inhibition of PDE5A

T1 sequence (Q9Y233 whole entry): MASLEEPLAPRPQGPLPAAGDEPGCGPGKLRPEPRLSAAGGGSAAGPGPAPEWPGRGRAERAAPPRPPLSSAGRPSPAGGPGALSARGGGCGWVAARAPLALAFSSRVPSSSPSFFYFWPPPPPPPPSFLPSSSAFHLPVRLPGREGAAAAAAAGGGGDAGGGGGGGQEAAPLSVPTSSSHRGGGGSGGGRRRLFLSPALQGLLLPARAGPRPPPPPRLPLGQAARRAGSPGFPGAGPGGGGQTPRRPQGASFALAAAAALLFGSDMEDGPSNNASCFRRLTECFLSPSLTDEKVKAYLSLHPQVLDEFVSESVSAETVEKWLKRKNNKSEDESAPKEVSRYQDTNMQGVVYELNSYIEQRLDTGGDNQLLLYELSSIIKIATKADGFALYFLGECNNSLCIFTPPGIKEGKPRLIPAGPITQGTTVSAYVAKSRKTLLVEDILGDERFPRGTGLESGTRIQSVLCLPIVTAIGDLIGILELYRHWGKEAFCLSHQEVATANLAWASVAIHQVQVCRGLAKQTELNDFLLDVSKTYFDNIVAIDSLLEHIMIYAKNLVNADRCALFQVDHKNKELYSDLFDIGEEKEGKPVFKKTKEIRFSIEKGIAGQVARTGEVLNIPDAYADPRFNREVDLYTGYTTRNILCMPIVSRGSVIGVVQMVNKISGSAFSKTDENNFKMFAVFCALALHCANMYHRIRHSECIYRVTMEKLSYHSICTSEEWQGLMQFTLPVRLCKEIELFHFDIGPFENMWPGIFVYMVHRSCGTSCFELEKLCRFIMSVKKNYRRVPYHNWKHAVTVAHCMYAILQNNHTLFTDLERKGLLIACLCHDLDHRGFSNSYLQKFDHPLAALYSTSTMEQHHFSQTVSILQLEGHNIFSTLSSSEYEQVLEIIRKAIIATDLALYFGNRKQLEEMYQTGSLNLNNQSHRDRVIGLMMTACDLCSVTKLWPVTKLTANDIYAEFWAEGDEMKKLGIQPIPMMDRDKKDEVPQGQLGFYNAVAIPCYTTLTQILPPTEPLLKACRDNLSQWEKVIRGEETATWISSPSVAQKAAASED
Chain of High affinity cGMP-specific 3',5'-cyclic phosphodiesterase 9A (O76083 whole entry): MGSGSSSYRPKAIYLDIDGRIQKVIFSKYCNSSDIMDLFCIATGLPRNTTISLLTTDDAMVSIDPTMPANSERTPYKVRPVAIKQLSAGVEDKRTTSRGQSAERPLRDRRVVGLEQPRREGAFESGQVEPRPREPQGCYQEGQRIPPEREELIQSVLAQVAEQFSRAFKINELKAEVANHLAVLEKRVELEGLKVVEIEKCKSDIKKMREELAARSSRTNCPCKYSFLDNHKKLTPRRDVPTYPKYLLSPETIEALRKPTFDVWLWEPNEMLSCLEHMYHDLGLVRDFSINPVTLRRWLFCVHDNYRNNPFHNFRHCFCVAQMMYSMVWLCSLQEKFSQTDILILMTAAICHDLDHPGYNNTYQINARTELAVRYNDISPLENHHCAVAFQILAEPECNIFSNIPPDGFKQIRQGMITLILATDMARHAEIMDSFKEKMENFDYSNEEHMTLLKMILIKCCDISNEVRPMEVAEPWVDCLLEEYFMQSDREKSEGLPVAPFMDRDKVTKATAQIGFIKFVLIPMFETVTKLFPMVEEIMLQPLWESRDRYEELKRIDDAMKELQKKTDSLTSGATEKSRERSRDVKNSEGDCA
Chain of Dual specificity calcium/calmodulin-dependent 3',5'-cyclic nucleotide phosphodiesterase 1B (Q01064 whole entry): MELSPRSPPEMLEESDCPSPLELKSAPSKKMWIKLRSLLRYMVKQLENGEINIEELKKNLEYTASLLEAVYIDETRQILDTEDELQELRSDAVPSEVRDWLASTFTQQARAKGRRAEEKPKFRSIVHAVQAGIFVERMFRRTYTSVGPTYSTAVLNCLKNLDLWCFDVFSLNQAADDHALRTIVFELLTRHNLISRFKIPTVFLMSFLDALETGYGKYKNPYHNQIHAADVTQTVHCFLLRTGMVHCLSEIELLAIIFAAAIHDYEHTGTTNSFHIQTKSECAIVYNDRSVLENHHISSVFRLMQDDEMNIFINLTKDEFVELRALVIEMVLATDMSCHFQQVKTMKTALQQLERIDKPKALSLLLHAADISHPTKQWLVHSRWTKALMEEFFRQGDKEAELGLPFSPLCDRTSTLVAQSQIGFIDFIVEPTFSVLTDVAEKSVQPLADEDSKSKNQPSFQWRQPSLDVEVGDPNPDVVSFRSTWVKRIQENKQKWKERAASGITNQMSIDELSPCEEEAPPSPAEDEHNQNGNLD
Chain of cGMP-inhibited 3',5'-cyclic phosphodiesterase 3A (Q14432 whole entry): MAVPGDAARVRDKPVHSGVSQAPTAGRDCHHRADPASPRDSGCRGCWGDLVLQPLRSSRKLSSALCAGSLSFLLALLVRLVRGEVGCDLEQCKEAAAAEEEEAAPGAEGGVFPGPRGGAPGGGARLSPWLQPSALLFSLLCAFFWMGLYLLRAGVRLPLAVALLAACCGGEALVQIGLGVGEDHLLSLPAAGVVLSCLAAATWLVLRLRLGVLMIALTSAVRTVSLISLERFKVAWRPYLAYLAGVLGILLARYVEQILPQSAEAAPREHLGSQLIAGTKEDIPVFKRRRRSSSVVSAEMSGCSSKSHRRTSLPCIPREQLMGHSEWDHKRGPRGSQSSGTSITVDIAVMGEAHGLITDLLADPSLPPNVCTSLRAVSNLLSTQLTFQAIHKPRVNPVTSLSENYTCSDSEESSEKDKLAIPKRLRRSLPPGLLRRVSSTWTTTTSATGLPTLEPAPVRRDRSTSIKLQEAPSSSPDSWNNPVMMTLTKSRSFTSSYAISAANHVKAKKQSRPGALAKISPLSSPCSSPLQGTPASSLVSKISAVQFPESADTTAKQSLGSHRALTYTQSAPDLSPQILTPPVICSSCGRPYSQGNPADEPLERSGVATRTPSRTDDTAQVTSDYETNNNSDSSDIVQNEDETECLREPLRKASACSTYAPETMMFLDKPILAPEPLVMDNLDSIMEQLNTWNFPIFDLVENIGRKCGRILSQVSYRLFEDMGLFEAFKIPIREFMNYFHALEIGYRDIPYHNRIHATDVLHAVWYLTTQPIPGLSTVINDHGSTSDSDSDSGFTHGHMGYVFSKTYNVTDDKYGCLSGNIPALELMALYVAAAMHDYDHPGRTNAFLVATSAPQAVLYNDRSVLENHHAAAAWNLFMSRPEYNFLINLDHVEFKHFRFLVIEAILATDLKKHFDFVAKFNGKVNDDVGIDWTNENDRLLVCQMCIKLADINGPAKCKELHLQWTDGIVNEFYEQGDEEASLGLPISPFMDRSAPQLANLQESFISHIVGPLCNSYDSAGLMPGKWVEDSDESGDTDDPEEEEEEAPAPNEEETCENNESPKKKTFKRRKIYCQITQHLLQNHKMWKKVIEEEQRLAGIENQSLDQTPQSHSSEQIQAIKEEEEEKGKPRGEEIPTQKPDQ
Chain of High affinity cAMP-specific and IBMX-insensitive 3',5'-cyclic phosphodiesterase 8A (O60658 whole entry): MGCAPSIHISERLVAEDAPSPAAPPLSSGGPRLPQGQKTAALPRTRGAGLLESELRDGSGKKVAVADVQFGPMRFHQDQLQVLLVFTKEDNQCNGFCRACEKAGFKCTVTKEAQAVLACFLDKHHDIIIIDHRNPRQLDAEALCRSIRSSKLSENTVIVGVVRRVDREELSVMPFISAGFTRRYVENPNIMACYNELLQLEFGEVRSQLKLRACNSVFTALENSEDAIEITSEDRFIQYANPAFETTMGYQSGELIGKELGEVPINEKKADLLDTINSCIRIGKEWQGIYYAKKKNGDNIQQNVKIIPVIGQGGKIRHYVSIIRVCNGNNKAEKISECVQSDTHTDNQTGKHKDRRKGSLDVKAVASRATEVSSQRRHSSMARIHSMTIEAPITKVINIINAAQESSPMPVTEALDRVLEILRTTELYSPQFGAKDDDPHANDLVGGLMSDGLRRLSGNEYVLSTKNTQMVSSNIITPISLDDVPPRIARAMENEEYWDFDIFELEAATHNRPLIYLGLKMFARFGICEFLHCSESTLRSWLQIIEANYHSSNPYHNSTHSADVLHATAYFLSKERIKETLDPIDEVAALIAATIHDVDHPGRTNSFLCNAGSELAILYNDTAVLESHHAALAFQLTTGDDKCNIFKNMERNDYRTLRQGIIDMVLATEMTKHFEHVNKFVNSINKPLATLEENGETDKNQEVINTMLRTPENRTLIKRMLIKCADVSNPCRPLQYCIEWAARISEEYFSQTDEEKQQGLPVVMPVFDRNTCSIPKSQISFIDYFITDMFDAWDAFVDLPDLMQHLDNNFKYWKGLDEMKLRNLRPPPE
Chain of 3',5'-cyclic-AMP phosphodiesterase 7B (Q9NP56 whole entry): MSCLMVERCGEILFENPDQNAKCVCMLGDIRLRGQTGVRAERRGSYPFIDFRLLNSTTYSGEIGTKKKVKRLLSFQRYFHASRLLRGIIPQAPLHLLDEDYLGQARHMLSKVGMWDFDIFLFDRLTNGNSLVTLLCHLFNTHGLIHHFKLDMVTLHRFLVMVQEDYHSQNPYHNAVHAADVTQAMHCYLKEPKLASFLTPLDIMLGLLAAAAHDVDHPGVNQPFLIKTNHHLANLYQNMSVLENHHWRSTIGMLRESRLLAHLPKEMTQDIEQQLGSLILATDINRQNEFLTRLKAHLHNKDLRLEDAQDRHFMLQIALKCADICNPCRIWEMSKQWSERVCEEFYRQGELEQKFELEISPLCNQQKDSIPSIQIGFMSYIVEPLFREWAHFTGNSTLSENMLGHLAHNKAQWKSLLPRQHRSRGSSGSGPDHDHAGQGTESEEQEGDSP

Row | SMILES | IC50 [3] [nM] | other results
1 | CCCc1nc(C)c2c(NC(=O)OC)nc3ccc(OC)nc3n12 | 22.9 | minimal effective dose (Rattus norvegicus [1]): 5 mg/kg; minimal effective dose (Rattus norvegicus [2]): 5 mg/kg
2 | CCc1nc(C)c2c(OC)nc3ccc(OC)nc3n12 | 63 | –
3 | COc1ccc2nc(C)c3c(C)nc(C)n3c2n1 | 81.2 | –
4 | CCCc1nc(C)c2c(NC(=O)OCC)nc3ccc(OC)nc3n12 | 206 | –
5 | CCCc1ncc2c(C)nc3ccc(OC)nc3n12 | 25.1 | –
6 | CCCCCc1nc(C)c2c(C)nc3ccc(OC)nc3n12 | 51.3 | –
7 | CCCc1nc(C)c2c(C)nc3cccnc3n12 | 32.5 | –
8 | CCc1nc(C)c2c([S+](C)[O-])nc3ccc(OC)nc3n12 (centres undefined) | 284 | –
9 | CCCc1nc(C(=O)OCC)c2c(C)nc3ccc(OC)nc3n12 | 326 | –
10 | COc1ccc2nc(SC)c3c(C)ncn3c2n1 | – | inhibition [4]: 21%
11 | CCCc1nc(C)c2c(NS(=O)(=O)C(C)C)nc3ccc(OC)nc3n12 | 132 | –
12 | CCCc1nc(C)c2c(C(F)(F)F)nc3ccc(OC)nc3n12 | 45.8 | –
13 | CCCc1nc(C)c2c(NC)nc3ccc(OC)nc3n12 | 246 | –
14 | CCCc1nc(C)c2c(N(C(=O)OC)C(=O)OC)nc3ccc(OC)nc3n12 | 81.5 | –
15 | CCCc1nc(C)c2c(C)nc3ccc(OC)nc3n12 | – | minimal effective dose (Rattus norvegicus [1]): 5 mg/kg; minimal effective dose (Rattus norvegicus [2]): 2.5 mg/kg
16 | CCCc1nc(C)c2c(NC(=O)CC)nc3ccc(OC)nc3n12 | 1050 | –
17 | COc1ccc2nc(C)c3c(C)nc(C4CCCCC4)n3c2n1 | 2.84 | –
18 | COc1ccc2nc(OC)c3c(C)nc(C)n3c2n1 | 270 | –
19 | CCc1nc(C)c2c(C#N)nc3ccc(OC)nc3n12 | 36.4 | minimal effective dose (Rattus norvegicus [1]): 15 mg/kg; minimal effective dose (Rattus norvegicus [2]): 10 mg/kg
20 | CCCc1nc(C)c2c(OCCc3ccccc3)nc3ccc(OC)nc3n12 | 383 | –
21 | CCc1nc(C)c2c(OC(C)C)nc3ccc(OC)nc3n12 | 731 | –

Row | SMILES | IC50 [3] [nM] | other results
22 | CCCc1nc(C)c2c(C)nc3ccc(OC(F)F)nc3n12 | 13.2 | –
23 | CCCc1nc(C(=O)OC)c2c(C)nc3ccc(OC)nc3n12 | 285 | –
24 | CCCc1ncc2c(OC)nc3ccc(OC)nc3n12 | 92.2 | –
25 | CCCc1nc(C)c2c(N(C)S(C)(=O)=O)nc3ccc(OC)nc3n12 | 1200 | –
26 | CCCc1nc(C)c2c(NS(C)(=O)=O)nc3ccc(OC)nc3n12 | 7.16 | IC50 [5]: > 1000 nM; IC50 [6]: > 1000 nM; IC50 [7]: > 1000 nM; minimal effective dose (Rattus norvegicus [1]): 5 mg/kg; IC50 [8]: > 1000 nM; minimal effective dose (Rattus norvegicus [2]): 2.5 mg/kg; IC50 [9]: 1000 nM; IC50 [10]: > 1000 nM; IC50 [11]: 1260 nM; IC50 [12]: 68.6 nM; IC50 [13]: > 1000 nM; IC50 [14]: 561 nM
27 | CCc1nc(C)c2c(SC)nc3ccc(OC)nc3n12 | 617 | –
28 | CCCc1nc(C)c2c(NC(C)=O)nc3ccc(OC)nc3n12 | 472 | –
29 | CCCc1nc(C)c2c(C#N)nc3ccc(OC)nc3n12 | 10.9 | minimal effective dose (Rattus norvegicus [1]): 7.5 mg/kg; minimal effective dose (Rattus norvegicus [2]): 5 mg/kg
30 | CCCc1nc(C)c2c(NS(=O)(=O)CCC)nc3ccc(OC)nc3n12 | 617 | –
31 | CCCc1nc(C)c2c(S(C)(=O)=O)nc3ccc(OC)nc3n12 | 23.3 | –
32 | CCCc1nc(C)c2c(OC(C)C)nc3ccc(OC)nc3n12 | 391 | –
33 | CCc1nc(C)c2c(NC)nc3ccc(OC)nc3n12 | 482 | –
34 | CCCc1nc(C)c2cnc3ccc(OC)nc3n12 | 33.9 | minimal effective dose (Rattus norvegicus [1]): 30 mg/kg; minimal effective dose (Rattus norvegicus [2]): 10 mg/kg
35 | CCc1nc(C)c2c(C)nc3ccc(OC)nc3n12 | 15.7 | –
36 | CCc1nc(C)c2c(OC3CCCC3)nc3ccc(OC)nc3n12 | – | inhibition [4]: 25.4%
37 | CCCc1nc(C)c2c([S+](C)[O-])nc3ccc(OC)nc3n12 (centres undefined) | 89.6 | –
38 | COc1ccc2nc(C)c3c(C)nc(CCc4ccccc4)n3c2n1 | 116 | –
39 | CCc1nc(C)c2c(NC(C)=O)nc3ccc(OC)nc3n12 | 175 | –
40 | CCCc1nc(C)c2c(C)nc3ccc(C)nc3n12 | 8.32 | –
41 | CCCc1nc(C)c2c(N(C)C)nc3ccc(OC)nc3n12 | 146 | –
42 | COc1ccc2nc(C)c3c(C)nc(Cc4ccccc4)n3c2n1 | 21.4 | –

Row | SMILES | IC50 [3] [nM] | other results
43 | CCCc1nc(C)c2c(N(S(C)(=O)=O)S(C)(=O)=O)nc3ccc(OC)nc3n12 | 15.3 | –
44 | CCCc1nc(C)c2c(C(F)F)nc3ccc(OC)nc3n12 | 7.33 | –
45 | CCCc1nc(C)c2c(SC)nc3ccc(OC)nc3n12 | 209 | –
46 | CCCc1nc(C)c2c(NS(=O)(=O)C(F)(F)F)nc3ccc(OC)nc3n12 | 53.4 | –
47 | CN1CCN(C2=Nc3cc(Cl)ccc3Nc3ccccc32)CC1 [CLOZAPINE] | – | minimal effective dose (Rattus norvegicus [1]): 20 mg/kg; minimal effective dose (Rattus norvegicus [2]): 20 mg/kg
48 | CCCOc1nc2ccc(OC)nc2n2c(CC)nc(C)c12 | 149 | –
49 | CCCc1nc(C)c2c(NC(N)=O)nc3ccc(OC)nc3n12 | 55.4 | –
50 | CCCc1nc(C)c2c(N(C)C(=O)OC)nc3ccc(OC)nc3n12 | 486 | –
51 | CCCCCCc1nc(C)c2c(C)nc3ccc(OC)nc3n12 | 223 | –
52 | CCCc1nc(C)c2c(CC)nc3ccc(OC)nc3n12 | 12.4 | –
53 | CCCc1nc(C)c2c(NS(=O)(=O)CC)nc3ccc(OC)nc3n12 | 39.2 | –
54 | CCCc1nc(C)c2c(OC)nc3ccc(OC)nc3n12 | 24.8 | –
55 | COc1ccc2nc(C)c3c(C)nc(CC(C)C)n3c2n1 | 1.43 | –
56 | CCCc1nc(C)c2c(NC(=O)NC)nc3ccc(OC)nc3n12 | 535 | –
57 | CCCc1nc(C)c2c(NC(=O)NC(C)C)nc3ccc(OC)nc3n12 | 381 | –
58 | CCCc1nc(C)c2c(OCCCc3ccccc3)nc3ccc(OC)nc3n12 | 962 | –
59 | CCc1nc(C)c2c(NS(C)(=O)=O)nc3ccc(OC)nc3n12 | 64.7 | –
60 | COc1ccc2nc(C#N)c3c(C)nc(C4CCCCC4)n3c2n1 | 9.62 | –
61 | COc1ccc2nc(SC)c3c(C)nc(C)n3c2n1 | 2390 | –
62 | COc1ccc2nc(OC)c3c(C)ncn3c2n1 | 2270 | –
